Published values gathered from unrelated publications.
Target: Calcium/calmodulin-dependent protein kinase type II subunit alpha (CAMK2A, Homo sapiens, UniProt Q9UQM7)

SMILES | assay | setting | remaining binding [%]
CNC(=O)[C@@H]1CC[C@@H](n2c(-c3ccc4cnccc4c3)nc3ccc(C(=O)NCc4cccc(C(N)=O)c4)cc32)C1 | binding, competition with immobilised ligand | 1 µM | 100
CC1CCCN1c1nccc(-c2cnn3ncccc23)n1 (stereo not shown) | binding | 1 µM | 90
O=C(c1ccc(Nc2ncc(Cl)c(-c3cc4ccccc4s3)n2)cc1)N1CCC(N2CCCC2)CC1 | binding, competition with immobilised ligand | 1 µM | 75
COc1ccc2c(c1)O[C@H](c1ccc(OC)c(OC)c1)C[C@@H]2NC(=O)C1(c2ccc3c(c2)OC(F)(F)O3)CC1 | cell-free assay, competition with immobilised ligand | 1 µM | 100
CN(C)c1nccc(-c2cnn3ncccc23)n1 | binding | 1 µM | 62
Cn1nc(C(=O)NCc2ccc(C(=O)O)cc2)cc1-c1ccc2[nH]ccc2c1 | cell-free assay, competition with immobilised ligand | 0.1 µM | 79
N[C@H]1CCN(c2nccc(-c3cnn4ncccc34)n2)C1 | binding | 1 µM | 100
O=C(NCCCN1CCOCC1)c1ccc(Nc2ncc(Cl)c(-c3ccc(Cl)s3)n2)cc1 | binding, competition with immobilised ligand | 1 µM | 91
FC(F)(F)Oc1cccc(-c2cnc3ccc(-c4ccncc4)nn23)c1 | cell-free assay, competition with immobilised ligand | 5 µM | 14
O=c1nc(-c2ccccn2)sc2ccccc12 | cell-free assay, competition with immobilised ligand | 1 µM | 100
COc1ncc2cc3ccccc3nc2c1C#N | cell-free assay, competition with immobilised ligand | 5 µM | 95
O=C(NCC1CCOCC1)c1n[nH]cc1NC(=O)c1c(F)cccc1F | binding, competition with immobilised ligand | 1 µM | 94
N#CC1(c2ccccn2)CCN(Cc2cc(C(=O)N3CCCC3)c(=O)n3ccccc23)CC1 | cell-free assay, competition with immobilised ligand | 1 µM | 84
CN(CCCC(F)(F)F)c1nccc(-c2cnn3ncccc23)n1 | binding | 1 µM | 91
O=C(NCCCN1CCOCC1)c1ccc(Nc2nccc(-c3cc4ccccc4s3)n2)cc1 | binding, competition with immobilised ligand | 1 µM | 68
CS(=O)(=O)NCC[C@H](NC(=O)c1cncc2c1cnn2-c1ccc(F)cc1)c1ccnc(S(C)(=O)=O)c1 | cell-free assay, competition with immobilised ligand | 1 µM | 100
C[C@H]1CCN(c2nccc(-c3cnn4ncccc34)n2)C1 | binding | 1 µM | 91
Nc1ncc2c(n1)-c1c([nH]c3ccc(C#CC4CC4)cc13)CCCC2 | binding, competition with immobilised ligand | 1 µM | 100
CCOC(=O)c1cc2cc(-c3cc(C(=O)NCc4ccc(C(=O)O)cc4)nn3C)ccc2[nH]1 | cell-free assay, competition with immobilised ligand | 0.1 µM | 76
CCN1CCN(Cc2ccc(C(=O)Nc3ccc(C)c(Oc4ccc5c(c4)CC(=O)N5)c3)cc2C(F)(F)F)CC1 | binding, competition with immobilised ligand | 1 µM | 100
O=C(Nc1cnc(Oc2ccc(F)cc2)nc1)N1CCc2ncccc2[C@@H]1c1ccc(F)cc1 | cell-free assay, competition with immobilised ligand | 1 µM | 92
CN(C)c1nccc(-c2cnc3ncccn23)n1 | binding | 1 µM | 92
